Calpain2 inh: inhibitors of pig calpain II | purified calpain II, fluorogenic peptide substrate, 30 min | inhibition, % at 16 µM | actives 0.37% (n = 220,000);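 active = inhibition above about 50%, limit read from the data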
Mdm2 ligase inh: blocks human Mdm2 ubiquitin ligase activity. Q00987. cell-based MDM2 ubiquitination luciferase reporter, 2 h; 0 = plate control, 100 = twice control, blank-subtracted. signal enhancement, % at 5 µM. actives 0.11% (n = 210,000). AID 1230;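 active = signal enhancement of 30% or more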;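 note: luminescence tracks abundance of the self-degrading MDM2-luciferase fusion protein; higher signal means inhibition of MDM2 E3 ligase activity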
Target sequence (Q00987 whole entry, looked up, the tested form may be a part): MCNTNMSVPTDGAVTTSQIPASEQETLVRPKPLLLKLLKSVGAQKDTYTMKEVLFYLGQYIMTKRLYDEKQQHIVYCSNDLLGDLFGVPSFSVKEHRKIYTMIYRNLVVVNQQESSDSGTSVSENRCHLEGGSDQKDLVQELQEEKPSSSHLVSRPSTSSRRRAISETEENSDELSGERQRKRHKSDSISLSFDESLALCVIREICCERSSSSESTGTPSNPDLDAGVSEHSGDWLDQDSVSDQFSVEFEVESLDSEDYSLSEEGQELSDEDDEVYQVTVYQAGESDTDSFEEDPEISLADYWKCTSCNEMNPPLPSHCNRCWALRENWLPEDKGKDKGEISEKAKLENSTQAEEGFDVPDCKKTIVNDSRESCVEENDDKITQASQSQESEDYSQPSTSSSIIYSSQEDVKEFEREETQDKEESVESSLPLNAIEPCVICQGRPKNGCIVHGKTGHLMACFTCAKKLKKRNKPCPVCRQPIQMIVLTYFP
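System: stable MDM2–luciferase fusion reporter cells / Input: 2000 cells seeded into each well / Schedule: 4 h settle plus 2 h compound, 37 °C / Compound: single-point 5 µM / Buffer or medium: cells held in DMEM / Benchmarks: control and blank well means / Evaluation: percent signal gain over controls, blank-subtracted / Measured by: luciferase luminescence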
Hsp70 activator: switches on Hsp70 transcription. HeLa Hsp70 promoter luciferase reporter, luminescence; scaled: vehicle 0, proteasome-inhibitor control 100%. activation, % at 10 µM. actives 0.04% (n = 200,000);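 active = activation above the mean across all tested compounds plus 3 SD, cutoff set per campaign, cut at about 5.5% in these data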;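 note: 100% = MG132 at 30 µM as the positive control and 0% = DMSO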
Wee1 stabilizer: blocks degradation of human Wee1 kinase. actives 1.2% (n = 220,000). P30291. HeLa Luc-Wee1K328M stability, luciferase luminescence; 100% = proteasome inhibitor MG132 effect. reporter increase, % at 5 µM;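 active = activation above the mean of all tested compounds plus 3 SD, set per screening run, cut at about 8.8% in these data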;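 note: cells exposed to compound for 20 h before luminescence read; 0% = DMSO alone and 100% = MG132 at 30 µM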
Pf gametocyte: inhibitors of late stage P. falciparum gametocyte viability. actives 0.065% (n = 150,000). P. falciparum stage V gametocytes, ATP luminescence, 24 h. inhibition, % at 10.9 µM;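 active = inhibition above the mean plus 3 SD of compounds within the control limits, set per campaign, cut at about 38% in these data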;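 note: 0% = DMSO wells and 100% = medium only without gametocytes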
Starred values were filed as active, the others as inactive; i = inactive; / = not tested or not shown. Most compounds without a hit are left out; they make up all but 1.5% or so of the library.

SMILES	Calpain2 inh	Mdm2 ligase inh	Hsp70 activator	Wee1 stabilizer	Pf gametocyte
Cc1cc(C)c(NC(=O)COC(=O)Cc2ccsc2)c(C)c1	62*	-11	0	-1	15
CC(=O)c1cccc(NC(=O)c2c(F)c(F)c(F)c(F)c2F)c1	51*	-18	0	6	/
Cc1ccc(OCc2occc2C(=O)O)cc1	/	/	/	/	8
CC(=O)NC1CCC(C(=O)O)(c2ccccc2)C1 (stereo not given)	-17	2	0	9.3*	/
Cc1nn(Cc2c(F)c(F)c(F)c(F)c2F)c(C)c1NC(=O)c1cccc(COc2ccccc2Cl)c1	-2	-9	0	15*	-34
O=S(=O)(Cc1ccccc1)NCC1CCCN(Cc2ccc3nonc3c2)C1 (stereo not given)	0	-3	0	0	7
CC(=O)N(Cc1ccccc1)c1c(N)nc(N)[nH]c1=O	/	/	/	/	2
Cc1nn(Cc2ccc(Cl)cc2Cl)c(C)c1NC(=O)c1nn(C)cc1Cl	60*	-13	0	-2	/
O=C(O)C1(c2ccccc2)CCC(Nc2ccccc2)C1 (stereo not given)	/	/	/	/	-38
CCOC(=O)c1c(N2C(=O)Nc3cc(Cl)c(Cl)cc3N2O)sc2c1CCCCC2	40	-4	0	-1	/
COc1ccc(COc2cc(-c3cccc(OC)c3)nc3ccc(N)cc23)cc1	-126	/	0	9.5*	11
O=C(Nc1ccc(C2SCCS2)cc1)c1ccccc1	-10	-16	/	10*	17
COc1cc(/C=C(\C#N)C(=O)Nc2cccnc2)ccc1OC(C)C	-13	-7	0	11*	16
CN(c1ccccc1C(=O)NCc1ccccc1Cl)S(=O)(=O)c1ccccc1	/	/	/	/	23
Cc1noc(NS(=O)(=O)c2ccc(NC(=O)CCN3C(=O)c4ccccc4C3=O)cc2)c1C	25	4	0	-3	/
COc1ccc(-c2oc(=O)c3cc(OC)c(OC)cc3c2C#C[C@]2(O)CC[C@H]3[C@@H]4CCc5cc(OC)ccc5[C@H]4CC[C@@]32C)cc1	/	/	/	/	13
O=C(/C=C/Nc1ccc(F)c(F)c1)c1ccc(Br)cc1	-45	-13	0	-1	-26
CCCCC(CC)CNC(=O)C1C2C=CC(C2)C1C(=O)O (stereo not given)	17	-4	0	-1	14
O=C(Nc1ccc(Nc2ccncc2)cc1)c1ccc(Nc2ccnc3ccc([N+](=O)[O-])cc23)cc1	51*	-7	/	-1	/
CC[C@]12C(=O)N(C)C[C@H]([C@@H]3C(=O)N(C)C(=O)[C@@H]31)N2C(=O)c1ccc(F)cc1	/	/	/	/	21
O=C(Nc1ncc(Cc2ccccc2)s1)c1cccs1	49	-12	0	9.0*	-33
CC(C)(C)c1ccc(CNc2ccc([N+](=O)[O-])cn2)cc1	79*	0	0	0	-15
CC(C)(C)c1ccc(S(=O)(=O)NNC(=O)c2cc3ccccc3[nH]2)cc1	/	/	/	/	-24
CCOCCCNC(=O)/C(C#N)=C/c1cc(OC)c(O)c([N+](=O)[O-])c1	-17	3	0	0	4
CC(=O)c1cccc(CN(C)CC2CCCN(CCc3ccccc3C)C2)c1 (stereo not given)	/	/	/	/	16
SMILES	Calpain2 inh	Mdm2 ligase inh	Hsp70 activator	Wee1 stabilizer	Pf gametocyte
COc1ccc2oc(C(=O)C3CC3)c(N)c2c1	-22	-20	0	9.6*	5
Cc1nn2c(NCCCN3CCOCC3)c3c(nc2c1-c1ccccc1)CCC3	-71	-12	0	-2	/
O=C(c1cc(C(=O)c2ccco2)cc(C(=O)c2ccco2)c1)c1ccco1	6	-1	0	11*	6
CC(=O)Nc1ccc(C2=CC(=O)C[C@H](c3ccc4c(c3)OCO4)C2)cc1	/	/	/	/	-13
COc1cc(-c2nc3ccccn3c2/N=C/c2cccc(F)c2)ccc1O	-250	-13	0	-1	10
O=C(/C=C/c1ccccc1Cl)Nc1ccccc1	8	-44	/	9.3*	-5
Cc1ccc(N=C2SC(C(=O)Nc3ccc(OC(F)(F)F)cc3)C(N)=C2C(=O)Nc2c(C)cc(C)cc2C)cc1 (stereo not given)	-106	-4	0	11*	1
CN(C)/C=C/C(=O)c1cccc(Cl)c1	19	-3	-1	0	5
CCN(CC)c1ccc(/C=C2/C(=O)c3ccc(C(=O)O)cc3C2=O)cc1	-2	63*	1	4	12
Cc1cc(SCC(=O)NC(=O)c2cccn2C)nc2ccccc12	-2	/	/	3	11
Cn1c(N)c(C(=O)COC(=O)C2CCCCC2)c(=O)n(C)c1=O	89*	-8	0	0	/
O=C(COC(=O)CCc1ccccc1)NC12CC3CC(CC(C3)C1)C2	50*	-13	0	0	-25
CN(C)CCCN(C(=O)c1ccco1)c1nc2ccc(F)cc2s1	-19	-5	0	2	-4
COc1ccc(-c2ccc(N)cn2)cn1	/	/	/	/	1
COC(=O)/C=C/c1ccsc1NC(C)=O	-7	-7	0	-1	-9
CCOCCOc1cccc(C(=O)NC(c2ccccc2)c2ccccc2)c1	/	/	/	/	-27
CCOC(=O)N1CCC(Nc2ccc(N3C(=O)C4CCCCC4C3=O)cc2[N+](=O)[O-])CC1 (stereo not given)	98*	-20	0	1	-19
O=C(NCCc1ccc(Cl)cc1)Nc1cccc(Cl)c1	17	-10	0	8.9*	/
COc1ccc(N=C2S/C(=C\c3ccc(OCC(=O)O)cc3)C(=O)N2CCc2c[nH]c3ccccc23)cc1	82*	-23	0	2	15
Brc1cc2c(cc1/C=N/Nc1nc(N3CCCCC3)nc(N3CCCCC3)n1)OCO2	-48	-12	0	14*	/
CCCOC(=O)c1ccc(Oc2cn[nH]c2-c2ccc(OCC)cc2O)cc1	53*	-12	0	-2	/
Oc1[nH]c2ccc(Br)cc2c1N=NC(=S)N1CCOCC1	17	14	/	-1	13
O=C1CC(N2CCN(c3ccc(C(=O)c4ccc(F)cc4)cc3)CC2)C(=O)N1 (stereo not given)	28	-18	0	8.9*	11
CC(C)OC(=O)CCCCCN1C(=O)CSC1=S	-18	-1	-1	9.0*	/
CCOC(=O)CN1N=C(/C=C/c2ccccc2)CCC1=O	/	/	0	-2	-38
SMILES	Calpain2 inh	Mdm2 ligase inh	Hsp70 activator	Wee1 stabilizer	Pf gametocyte
CCOc1cc(/C=C(\C#N)C(=O)Nc2ccccc2C(=O)O)ccc1OC(=O)c1ccc(C)cc1	/	/	/	/	11
O=C(CCCCCCCCN1C(=O)c2ccccc2C1=O)N1CCOCC1	14	-42	/	2	-13
COc1ccc(C2=Nn3c(nnc3-c3ccccc3F)SC2)cc1OCC1CC1	/	/	/	/	9
Cc1ccc2nc(NC(=O)COC(=O)c3ccccn3)sc2c1	22	-4	0	9.3*	-1
COc1ccc(C(=O)N[C@H](C(=O)Nc2nc3c(s2)CCCC3)C(C)C)cc1	7	-27	0	10*	-5
c1ccc(-c2nnc3sc(-c4ccncc4)nn23)cc1	-8	-5	0	1	52*
O=C1[C@H](Cc2ccccc2)NCC=CC[C@@H](c2ccc(Cl)cc2)N1Cc1ccccc1	/	/	/	/	-2

High-throughput results from PubChem.
